The results in this text go back to ChEMBL document CHEMBL1138870, “In vitro and in vivo efficacy and in vitro metabolism of 1-phenyl-3-aryl-2-propen-1-ones against Plasmodium falciparum” (Bioorg Med Chem Lett, 2006).

Activity calls are given as the source filed them.

For one data set, the system named is Plasmodium falciparum. The data set is described as follows: Antimalarial activity against Plasmodium falciparum W2.
Conditions: not given
In kind it is functional, organism-based. The method, boiled down:
(§1)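 Cultured P. falciparum parasites were exposed to compound, and inhibition of [³H]hypoxanthine uptake was measured to give the IC50. Values come from a single experiment.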
As usually defined, the IC50 is the concentration that gives 50% inhibition. Consider `COc1ccc(C(=O)/C=C/c2ccnc3ccccc23)cc1OC`, for which inhibition was half-maximal at 500 nM (IC50).

Turning to `COc1ccc(C(=O)/C=C/c2ccnc3ccccc23)cc1F`, the IC50 was 3200 nM.

Regarding `O=C(/C=C/c1cnc2ccccc2c1)c1cc(Cl)ccc1Cl`, the IC50 is 1700 nM.

For another data set, the system named is Plasmodium falciparum. Description: Antimalarial activity against Plasmodium falciparum D6. In kind it is functional, organism-based.
Conditions: not given
The method, boiled down: as §1
Compound `COc1ccc(C(=O)/C=C/c2ccnc3ccccc23)cc1OC` displayed a half-maximal inhibitory concentration (IC50) of 880 nM.

Compound `COc1ccc(C(=O)/C=C/c2ccnc3ccccc23)cc1F` returned an IC50 of 930 nM. The IC50 values of the last two compounds are within 1.5-fold of each other.

In the case of `O=C(/C=C/c1cnc2ccccc2c1)c1cc(Cl)ccc1Cl`, inhibition was half-maximal at 620 nM (IC50).

The subject of a further data set is Plasmodium falciparum. The data set is described as follows: Resistance index, IC50 of Plasmodium falciparum W2/IC50 Plasmodium falciparum D6. Format: ADME, organism-based. The settings on record: in vitro. The method, boiled down: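 Ratio of IC50 against P. falciparum W2 to IC50 against strain D6. Each IC50 comes from in vitro inhibition of [3H]hypoxanthine uptake by the parasites, with values from a single experiment.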
Take `COc1ccc(C(=O)/C=C/c2ccnc3ccccc23)cc1OC`: the “Ratio IC50” value is 0.57.

For `COc1ccc(C(=O)/C=C/c2ccnc3ccccc23)cc1F`, the “Ratio IC50” value is recorded as 3.4.

As for `O=C(/C=C/c1cnc2ccccc2c1)c1cc(Cl)ccc1Cl`, the “Ratio IC50” value is reported as 2.7.

In another data set the test system is Mus musculus. The data set is described as follows: Effect on survival of mice (Mus musculus) infected with Plasmodium berghei at 640 mg/kg, perorally. In kind it is functional, organism-based. The arrangement: dose 640 mg/kg.
Conditions: not given
The method, boiled down:
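Mice were inoculated intraperitoneally on day 0 with 1.0 × 10⁶ P. berghei P-line-infected red cells. Compound was dissolved in DMSO, diluted with 0.5% hydroxyethylcellulose and 0.1% Tween, and given orally once daily on days 3–7 at 640 mg/kg/dose. Survival of five treated mice was compared with five untreated infected controls.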
As for `COc1ccc(C(=O)/C=C/c2ccnc3ccccc23)cc1OC`, the outcome was inactive.

In the case of `COc1ccc(C(=O)/C=C/c2ccnc3ccccc23)cc1F`, the outcome was inactive.

Regarding `O=C(/C=C/c1cnc2ccccc2c1)c1cc(Cl)ccc1Cl`, the result was inactive.

Test system in another data set: not listed separately
The data set is described as follows: Metabolic stability in mouse liver microsomes.
Conditions: not given
In kind it is ADME, Microsome. For orientation: Liver microsomes are vesicles of endoplasmic reticulum, rich in cytochrome P450 enzymes.
By half-life is commonly meant the time needed for the level to fall by half in the phase considered. Read a low half-life as fast loss. `COc1ccc(C(=O)/C=C/c2ccnc3ccccc23)cc1OC` gave a half-life of 15.6 min.

Compound `COc1ccc(C(=O)/C=C/c2ccnc3ccccc23)cc1F` showed a half-life of 30.6 min.

Take `O=C(/C=C/c1cnc2ccccc2c1)c1cc(Cl)ccc1Cl`: the half-life was 24.6 min.
